# Assays:
# Assay type in all cases: functional
# [1] = system: Trichophyton mentagrophytes; experiment: Antifungal activity against Trichophyton mentagrophytes after 48 hrs by agar diffusion method
# Klebsiella pneumoniae [2] = experiment: Bactericidal activity against clinical isolate of Klebsiella pneumoniae after 18 to 24 hrs by colony counting method
# Candida albicans [3] = experiment: Antifungal activity against Candida albicans after 48 hrs by agar diffusion method
# Staphylococcus aureus [4] = experiment: Bactericidal activity against methicillin-resistant Staphylococcus aureus after 18 to 24 hrs by colony counting method
# Procedure, shortened: (§1)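 Colonies were counted after 18–24 h at 35 °C. MBC is the lowest concentration that kills 99.9% of the inoculum.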
# Talaromyces marneffei [5] = experiment: Antifungal activity against Penicillium marneffei after 48 hrs by agar diffusion method
# Candida albicans [6] = experiment: Antifungal activity against Candida albicans after 48 hrs
# Procedure, shortened: (§2)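 Broth with two-fold serial dilutions of compound was inoculated with 1.6 × 10⁴–6 × 10⁴ c.f.u/ml and incubated at 35 °C. MIC is the lowest concentration that arrests growth. For MFC, 0.1 ml was spread on agar, colonies were counted after 48 h at 35 °C, and the endpoint was the lowest concentration killing 99.9%.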
# [7] = system: Trichophyton mentagrophytes; experiment: Antifungal activity against Trichophyton mentagrophytes after 48 hrs; procedure, shortened: as §2
# Staphylococcus aureus [8] = experiment: Antibacterial activity against methicillin-resistant Staphylococcus aureus after 24 hrs by broth dilution method
# Klebsiella pneumoniae [9] = experiment: Antibacterial activity against clinical isolate of Klebsiella pneumoniae after 24 hrs by broth dilution method
# Escherichia coli [10] = experiment: Antibacterial activity against Escherichia coli ATCC 25922 after 24 hrs by disk diffusion method
# Escherichia coli [11] = experiment: Antibacterial activity against Escherichia coli ATCC 25922 after 24 hrs by broth dilution method; conditions: ATCC 25922, 24 h
# Streptococcus pyogenes [12] = experiment: Antibacterial activity against clinical isolate of Streptococcus pyogenes after 24 hrs by broth dilution method
# Klebsiella pneumoniae [13] = experiment: Antibacterial activity against clinical isolate of Klebsiella pneumoniae after 24 hrs by disk diffusion method
# Pseudomonas aeruginosa [14] = experiment: Antibacterial activity against Pseudomonas aeruginosa ATCC 27853 after 24 hrs by broth dilution method; conditions: ATCC 27853, 24 h
# Pseudomonas aeruginosa [15] = experiment: Bactericidal activity against Pseudomonas aeruginosa ATCC 27853 after 18 to 24 hrs by colony counting method; procedure, shortened: as §1
# Aspergillus fumigatus [16] = experiment: Antifungal activity against Aspergillus fumigatus after 48 hrs; procedure, shortened: as §2
# Pseudomonas aeruginosa [17] = experiment: Antibacterial activity against Pseudomonas aeruginosa ATCC 27853 after 24 hrs by disk diffusion method
# Talaromyces marneffei [18] = experiment: Antifungal activity against Penicillium marneffei after 48 hrs; procedure, shortened: as §2
# Aspergillus fumigatus [19] = experiment: Antifungal activity against Aspergillus fumigatus after 48 hrs by agar diffusion method
# Staphylococcus aureus [20] = experiment: Antibacterial activity against methicillin-resistant Staphylococcus aureus after 24 hrs by disk diffusion method
# Streptococcus pyogenes [21] = experiment: Antibacterial activity against clinical isolate of Streptococcus pyogenes after 24 hrs by disk diffusion method
# Streptococcus pyogenes [22] = experiment: Bactericidal activity against clinical isolate of Streptococcus pyogenes after 18 to 24 hrs by colony counting method
# Escherichia coli [23] = experiment: Bactericidal activity against Escherichia coli ATCC 25922 after 18 to 24 hrs by colony counting method; procedure, shortened: as §1
# Talaromyces marneffei [24] = experiment: Antifungal activity against Penicillium marneffei after 48 hrs by Halo zone test
# Candida albicans [25] = experiment: Antifungal activity against Candida albicans after 48 hrs by Halo zone test
# [26] = system: Trichophyton mentagrophytes; experiment: Antifungal activity against Trichophyton mentagrophytes after 48 hrs by Halo zone test
# Aspergillus fumigatus [27] = experiment: Antifungal activity against Aspergillus fumigatus after 48 hrs by Halo zone test
SMILES,diameter of the inhibition zone (DIZ) [1],MBC (Klebsiella pneumoniae [2]),diameter of the inhibition zone (DIZ) (Candida albicans [3]),MBC (Staphylococcus aureus [4]),diameter of the inhibition zone (DIZ) (Talaromyces marneffei [5]),MFC (Candida albicans [6]),MIC (Candida albicans [6]),MFC [7],MIC [7],MIC (Staphylococcus aureus [8]),MIC (Klebsiella pneumoniae [9]),diameter of the inhibition zone (DIZ) (Escherichia coli [10]),MIC (Escherichia coli [11]),MIC (Streptococcus pyogenes [12]),diameter of the inhibition zone (DIZ) (Klebsiella pneumoniae [13]),MIC (Pseudomonas aeruginosa [14]),MFC (Aspergillus fumigatus [16]),MIC (Aspergillus fumigatus [16]),MFC (Talaromyces marneffei [18]),MIC (Talaromyces marneffei [18]),also measured
Cc1nn(-c2ccccc2)c(Cl)c1/C=C/C(=O)C1C(=O)N(C)C(=O)N(C)C1=O,17.2 mm,100 µg/mL,21.3 mm,50 µg/mL,14.8 mm,50 µg/mL,25 µg/mL,50 µg/mL,25 µg/mL,25 µg/mL,50 µg/mL,22.2 mm,25 µg/mL,25 µg/mL,16.1 mm,25 µg/mL,50 µg/mL,25 µg/mL,50 µg/mL,25 µg/mL,MBC (Pseudomonas aeruginosa [15]): 100 µg/mL; diameter of the inhibition zone (DIZ) (Pseudomonas aeruginosa [17]): 25.2 mm; diameter of the inhibition zone (DIZ) (Aspergillus fumigatus [19]): 18.6 mm; diameter of the inhibition zone (DIZ) (Staphylococcus aureus [20]): 17.3 mm; diameter of the inhibition zone (DIZ) (Streptococcus pyogenes [21]): 20.1 mm; MBC (Streptococcus pyogenes [22]): 50 µg/mL; MBC (Escherichia coli [23]): 50 µg/mL
COC1=CC(=O)C[C@@H](C)[C@]12Oc1c(Cl)c(OC)cc(OC)c1C2=O [GRISEOFULVIN],–,–,–,–,–,12.5 µg/mL,6.25 µg/mL,25 µg/mL,6.25 µg/mL,–,–,–,–,–,–,–,25 µg/mL,12.5 µg/mL,25 µg/mL,12.5 µg/mL,diameter of the inhibition zone (DIZ) (Talaromyces marneffei [24]): 20 mm; diameter of the inhibition zone (DIZ) (Candida albicans [25]): 30 mm; diameter of the inhibition zone (DIZ) [26]: 24 mm; diameter of the inhibition zone (DIZ) (Aspergillus fumigatus [27]): 27 mm
Cc1nn(-c2ccccc2)c(Cl)c1/C=C/C(=O)C1C(=O)NC(=O)NC1=O,17.1 mm,25 µg/mL,25.5 mm,50 µg/mL,14.1 mm,25 µg/mL,12.5 µg/mL,25 µg/mL,12.5 µg/mL,12.5 µg/mL,12.5 µg/mL,24.8 mm,12.5 µg/mL,12.5 µg/mL,17.1 mm,12.5 µg/mL,25 µg/mL,12.5 µg/mL,25 µg/mL,12.5 µg/mL,MBC (Pseudomonas aeruginosa [15]): 25 µg/mL; diameter of the inhibition zone (DIZ) (Pseudomonas aeruginosa [17]): 27.2 mm; diameter of the inhibition zone (DIZ) (Aspergillus fumigatus [19]): 21.3 mm; diameter of the inhibition zone (DIZ) (Staphylococcus aureus [20]): 20.2 mm; diameter of the inhibition zone (DIZ) (Streptococcus pyogenes [21]): 22.2 mm; MBC (Streptococcus pyogenes [22]): 25 µg/mL; MBC (Escherichia coli [23]): 50 µg/mL
Cc1nn(-c2ccccc2)c(Cl)c1C1CC(C2C(=O)NC(=O)NC2=O)=NN1 (stereo not drawn),16 mm,> 100 µg/mL,20.4 mm,> 100 µg/mL,13.1 mm,100 µg/mL,50 µg/mL,100 µg/mL,50 µg/mL,100 µg/mL,50 µg/mL,19.2 mm,50 µg/mL,50 µg/mL,14.7 mm,50 µg/mL,100 µg/mL,50 µg/mL,100 µg/mL,50 µg/mL,MBC (Pseudomonas aeruginosa [15]): 100 µg/mL; diameter of the inhibition zone (DIZ) (Pseudomonas aeruginosa [17]): 20.1 mm; diameter of the inhibition zone (DIZ) (Aspergillus fumigatus [19]): 16.8 mm; diameter of the inhibition zone (DIZ) (Staphylococcus aureus [20]): 15.3 mm; diameter of the inhibition zone (DIZ) (Streptococcus pyogenes [21]): 16.8 mm; MBC (Streptococcus pyogenes [22]): 100 µg/mL; MBC (Escherichia coli [23]): > 100 µg/mL
